Assay results pooled from the literature.
Each line is one published result; the experiments were not run side by side. pKi: −log10 of the molar value.
Target: Histamine H3 receptor (HRH3, Homo sapiens, UniProt Q9Y5N1)
Technique: radioligand

SMILES	effect on	setting	pKi
CN(C)c1ccc(/C=C2\CCc3ccc(OCc4ccc(OCCCN5CCCCC5)cc4)cc3C2=O)cc1	ligand displacement	cell membranes	7.01
CCCc1ccc(OCCCCCCN2CCCC(C)C2)cc1 (centres unmarked)	ligand displacement	cell membranes	7.07
O=C1NC(c2ccccc2)(c2ccccc2)C(=O)N1CCCN1CCCCC1	ligand displacement	cell membranes	8.21
c1ccc(CNc2ccnc(Nc3ccc(OCCCN4CCCCC4)cc3)n2)cc1	ligand displacement	cell membranes	8.35
CN(C)c1ccc(/C=C/C=C2\CCc3cc(OCc4ccc(OCCCN5CCCCC5)cc4)ccc3C2=O)cc1	ligand displacement	cell membranes	7.17
CC1CCCN(CCCCCCOc2ccc(-c3ccccc3)cc2)C1 (centres unmarked)	ligand displacement	cell membranes	6.83
O=C1CCCc2ccc(OCCCN3CCCCC3)cc21	ligand displacement	cell membranes	7.05
CCC(=O)c1ccc(OCCCCCCN2CCCC(C)C2)cc1 (centres unmarked)	ligand displacement	cell membranes	7.41
CCCCN1CCC(COC(=O)c2ccc(N)c(OCF)c2)CC1	cell-free assay		5.51
CN1CCN(c2cc(Nc3ccc(OCCCN4CCCCC4)cc3)nc(N)n2)CC1	ligand displacement	cell membranes	7.93
O=C1NC(=O)C(c2ccccc2)(c2ccc(OCCCN3CCCCC3)cc2)N1 (centres unmarked)	ligand displacement	cell membranes	6.24
